A selection: hits, their analogues and other compounds. The true share with any hit is near 2.9%.
SENP6 block: SENP6 protease inhibitors, primary screen, biochemical, luminescence, uHTS; Sentrin-specific protease 6 (Homo sapiens), Q9GZR1; Recombinant SENP6 catalytic domain, aminoluciferin luminescence; inhibition, % at 10 µM; hit rate 1.8% among 330,000; AID 2599, 2010;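 active = inhibition above about 50% at the single tested dose, limit read from the data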;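 note: plate controls were DMSO wells with enzyme for no effect and DMSO wells lacking enzyme for full effect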
HSP90 inh: HSP90 inhibitors, primary screen, cell lysate, luminescence; Rabbit reticulocyte lysate, luciferase refolding luminescence, 3 h; AID 1789, 2009; Heat shock protein HSP 90 (rabbit reticulocyte lysate; luciferase refolding); hit rate 0.91% among 290,000; inhibition, % at 5.6 µM;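 active = inhibition above the screen-wide mean plus 3 SD, computed separately per campaign, cut at about 16% in these data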;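 note: 0% = DMSO wells and 100% = 60 µM geldanamycin wells; inhibitors lower the luminescence because luciferase stays unfolded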
SENP1 FRET inh: human SENP1 catalytic domain inhibitors, primary screen, biochemical, FRET, uHTS; inhibition, % at 10 µM; AID 624204, 2012; Sentrin-specific protease 1 (Homo sapiens), Q9P0U3; hit rate 0.21% among 360,000; recombinant SENP1 catalytic domain, CyPet-SUMO1-YPet FRET cleavage;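 active = inhibition at least 30% at 10 µM, raw YFP signal under a set limit, fluorescence ratio 0.5 to 1.5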;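 note: 0% = enzyme with DMSO and 100% = no enzyme wells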
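Test system: recombinant human SENP1 catalytic domain, His6-tagged / Medium: pH 8 Tris buffer with EDTA, NaCl, BME, BSA, NP40, catalase / Also added: SUMO1 FRET substrate flanked by Cypet and Ypet, 25 nM / Times: 50 min reaction at room temperature / Signal: FRET, CFP and YFP emission / Control set: no-enzyme low control and enzyme-plus-DMSO high control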
SENP8 block-1: SENP8 protease inhibitors, primary screen, biochemical, luminescence. Sentrin-specific protease 8 (Homo sapiens), Q96LD8. purified SENP8, Z-RLRGG-aminoluciferin cleavage. inhibition, % at 10 µM. hit rate 1.2% among 330,000. AID 2540, 2010; in the data active = inhibition above about 50%
SENP7 inh: SENP7 protease inhibitors, primary screen, biochemical, luminescence, uHTS; Sentrin-specific protease 7 (Homo sapiens), Q9BQF6; recombinant SENP7, Z-RLRGG-aminoluciferin luminescence, 40 min; inhibition, % at 5 µM; hit rate 1.5% among 330,000;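 active = inhibition above about 50% at the single test dose, limit read from the data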;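 note: plate controls were DMSO with enzyme for no effect and no enzyme buffer wells for full effect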
Target sequence (Q9BQF6 706-1050 limits assumed): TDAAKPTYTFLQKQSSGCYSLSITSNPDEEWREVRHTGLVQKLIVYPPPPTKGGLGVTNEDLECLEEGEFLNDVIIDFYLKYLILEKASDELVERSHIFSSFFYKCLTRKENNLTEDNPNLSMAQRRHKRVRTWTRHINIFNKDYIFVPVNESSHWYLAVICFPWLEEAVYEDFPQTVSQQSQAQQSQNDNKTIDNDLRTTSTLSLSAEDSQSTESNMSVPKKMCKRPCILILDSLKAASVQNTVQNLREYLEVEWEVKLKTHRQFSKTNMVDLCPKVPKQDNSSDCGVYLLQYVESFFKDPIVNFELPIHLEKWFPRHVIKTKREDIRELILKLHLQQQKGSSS
SENP8 block-2: human SENP8 protease inhibitors, primary screen, biochemical, fluorescence, Nedd8 protein substrate, uHTS; Sentrin-specific protease 8 (Homo sapiens), Q96LD8; recombinant SENP8; inhibition, % at 20 µM; hit rate 0.64% among 360,000; in the data active = inhibition mostly above about 40%, no sharp cut-off; inactive = mostly below about 27%
SENP8 confirm: SENP8 protease inhibitors, retest, confirmation, biochemical, luminescence, single concentration. shares compounds with SENP7 inh. Recombinant SENP8, Z-RLRGG-aminoluciferin luminescence, 60 min. inhibition, % at 12.5 µM. hit rate 40% among 6,200. AID 488912, 2010;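 active = mean inhibition across replicates above about 50%, limit read from the data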
SENP6 confirm: SENP6 protease inhibitors, confirmation, biochemical, luminescence, single concentration; recombinant SENP6, Z-RLRGG-aminoluciferin luminescence; AID 488915, 2010; inhibition, % at 12.5 µM; shares compounds with SENP7 inh; hit rate 58% among 6,200
SENP7 confirm: SENP7 protease inhibitors, retest, confirmation, biochemical, luminescence, single concentration; shares compounds with SENP7 inh; recombinant SENP7, Z-RLRGG-aminoluciferin luminescence, 40 min; inhibition, % at 12.5 µM; hit rate 69% among 6,200; AID 488917, 2010
Casp3 select: caspase-3 protease inhibitors, confirmation, selectivity assay for SENP inhibitor project, biochemical, single concentration; shares compounds with SENP7 inh; hit rate 60% among 6,200; purified caspase-3, Z-DEVD-aminoluciferin luminescence, 60 min; inhibition, % at 12.5 µM;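 active = mean inhibition above about 50%, limit read from the data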;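 note: plate controls were enzyme with DMSO for no effect and wells without caspase-3 for full effect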
Target sequence (P42574 28-227 limits assumed): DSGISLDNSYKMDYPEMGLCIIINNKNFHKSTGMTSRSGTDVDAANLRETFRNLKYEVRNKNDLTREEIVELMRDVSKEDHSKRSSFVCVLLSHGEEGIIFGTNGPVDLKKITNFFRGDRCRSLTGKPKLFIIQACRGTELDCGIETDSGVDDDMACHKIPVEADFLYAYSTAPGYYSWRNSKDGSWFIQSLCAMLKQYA
SENP luc ctr: interferes with luciferase luminescence in SENP counter-screen; shares compounds with SENP7 inh; Pre-incubated SENP8/Z-RLRGG-aminoluciferin, luciferase luminescence interference; inhibition, % at 12.5 µM; hit rate 39% among 6,200; AID 488919;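 active = mean inhibition above about 50% when retested at one dose, limit read from the data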;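 note: plate controls were DMSO wells with completed reaction for no effect and substrate without enzyme for full effect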
Starred values were filed as active, the others as inactive; i = inactive; . = no result given.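 Rule for the calls, unless noted: active = mean inhibition above about 50% in the one-dose retest (limit read from the data); inactive = the rest.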

SMILES	SENP6 block	HSP90 inh	SENP1 FRET inh	SENP8 block-1	SENP7 inh	SENP8 block-2	SENP8 confirm	SENP6 confirm	SENP7 confirm	Casp3 select	SENP luc ctr
O=C(Nc1ccc(-c2nc3ccccc3[nH]2)cc1)c1ccco1	91*	0	0	84*	86*	-69	87*	87*	96*	88*	65*
COCC(C)NC(=O)c1nn(Cc2ccccc2)c(=O)c2ccccc12 (stereo not given)	61*	-4	-1	0	5	8	-6	-6	2	11	6
C/C(CC(C)C)=N\NS(=O)(=O)c1ccc(C)c([N+](=O)[O-])c1	85*	1	0	4	3	27	-10	-10	-6	4	0
O=C(NCCN1CCC(n2c(=O)[nH]c3ccccc32)CC1)c1ccc(F)cc1Cl	.	.	4	.	.	14	.	.	.	.	.
O=C(NC1CCN(S(=O)(=O)c2ccccc2)CC1)c1ccc(F)cc1	13	1	-1	-2	6	15	.	.	.	.	.
COc1ccc(N2C(=S)N(C(=O)c3ccccc3)C(=Nc3ccccc3)C2=Nc2ccccc2)cc1	83*	-3	2	73*	92*	15	67*	82*	96*	93*	60*
Cc1ccc(C(=O)NC2(O)C(=O)c3ccccc3C2=O)cc1C	64*	4	3	64*	60*	100*	70*	85*	74*	2	5
Cc1csc(NC(=O)c2ccc3ccccc3n2)n1	83*	7	-3	75*	80*	2	4	82*	95*	49	15
O=C(Nc1nc2ccccc2[nH]1)c1ccccc1O	88*	10	-4	82*	92*	-286	12	80*	64*	92*	2
CCCSc1ccc(C(=O)Nc2ccc(F)cc2F)cn1	52*	-1	3	36	68*	14	1	-1	19	22	-7
COc1ccc(C=NNc2nc3ccccc3s2)cc1	.	.	0	.	.	-237	.	.	.	.	.
COc1ccc(/C=N/Nc2nccnc2Cl)cc1	95*	7	2	95*	97*	-106	98*	99*	103*	99*	97*
Cc1ccc(CC2(C)C(=O)Nc3c(Cl)ccc(Cl)c32)cc1 (stereo not given)	.	.	3	.	.	13	.	.	.	.	.
Cc1ccc(OCCCC(=O)N(C)CC(=O)Nc2c(C)cccc2C)cc1	.	.	0	.	.	6	.	.	.	.	.
Oc1cc(O)cc(/C=C/c2ccc(O)c(O)c2)c1	65*	.	-3	44	45	-384	63*	71*	83*	63*	73*
O=C(/C=C\Nc1cccc(F)c1)c1ccc2c(c1)OCO2	94*	1	-57	56*	96*	-182	79*	87*	92*	84*	28
Clc1ccccc1OCCNc1nc(NCC2CC2)nc2ccsc12	.	.	-1	.	.	-9	.	.	.	.	.
COc1ccc(C(=O)c2ccc(OC)c(Br)c2)cc1Br	98*	1	0	-2	10	12	11	7	9	3	4
CC(C)(C)C(=O)OCc1nc(-c2ccc3c(c2)OCCO3)cs1	89*	9	0	86*	88*	14	90*	90*	71*	77*	59*
COc1ccc(C(=O)Nc2nnc(-c3cccs3)s2)cc1	-12	0	0	-9	56*	-468	-4	-4	-2	19	8
COc1ccc(NC(=O)CN(C)C(=O)CNC(=O)c2ccc3c(c2)OCO3)cc1	-3	.	-3	-12	-10	6	.	.	.	.	.
CCc1ccc(-c2ccc(C(=O)O)cc2)nc1	20	3	1	49	65*	22	76*	74*	94*	91*	75*
O=C(O)c1ccc(-c2nc(-c3ccc(Cl)cc3)cs2)cc1	.	2	4	.	.	-135	.	.	.	.	.
COc1ccccc1-c1noc(-c2ccncc2)n1	53*	-2	1	23	51*	18	42	41	77*	76*	52*
CC(C)(C)C(=O)OCc1nc(-c2ccc(F)cc2)cs1	52*	-6	2	24	45	16	-4	27	71*	25	6
SMILES	SENP6 block	HSP90 inh	SENP1 FRET inh	SENP8 block-1	SENP7 inh	SENP8 block-2	SENP8 confirm	SENP6 confirm	SENP7 confirm	Casp3 select	SENP luc ctr
O=C(O)c1ccc(-c2nc(-c3ccc(Cl)cc3Cl)cs2)cc1	60*	3	2	-7	1	-34	32	36	49	12	21
Cc1ccc2nc(/C=C/c3cccc(F)c3)ccc2c1	50*	-3	0	30	23	-300	8	8	56*	16	59*
COc1cc(OC)cc(C(=O)O/N=C(\N)c2cccc(C)c2)c1	-3	-1	2	-8	12	7	.	.	.	.	.
O=S(=O)(c1ccccc1C(F)(F)F)N1CCOCC1	-2	4	2	-8	-7	21	.	.	.	.	.
Cc1ccc(C(=O)Nc2ccc3nc(C)sc3c2)o1	.	.	-5	.	.	10	.	.	.	.	.
CC(C)(C)NC(=O)CN(Cc1ccc2c(c1)OCO2)C(=O)CNS(=O)(=O)c1ccccc1	11	1	2	5	3	9	.	.	.	.	.
CCc1ccc(C(C)(O)C(CN2CCOCC2)c2ccccc2)cc1 (stereo not given)	-19	-1	1	2	-1	17	.	.	.	.	.
CCOc1ccc(NC2=CC(=O)C(=O)c3ccccc32)cc1	.	.	0	.	.	-186	.	.	.	.	.
